In ChEMBL document CHEMBL1125678, “Quinazolineacetic acids and related analogues as aldose reductase inhibitors” (J Med Chem, 1991):

Columns and labels:
[1] = target: Aldo-keto reductase family 1 member B1 (Bos taurus) (UniProt P16116); test: (§1) In vitro inhibition of aldose reductase in partially purified bovine lens preparation at a concentration of 10e -6M.
Summary of the method: (§2)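 Enzyme from bovine lens, partially purified by the cited method with the final chromatographic step omitted. DL-Glyceraldehyde was the substrate. Test compounds were run in duplicate at 1×10⁻⁵, 1×10⁻⁶, 1×10⁻⁷ or 4×10⁻⁸ M. Values are % inhibition of enzymatic activity.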

Rattus norvegicus [2] = test: In vivo inhibition of galactitol accumulation in the sciatic nerve of rats fed 20% galactose for 4 day at 95 mg/kg/day dose; NS= No Significant inhibition of polyol accumulation; type: functional, organism-based
[3] = target: Aldo-keto reductase family 1 member B1 (Bos taurus) (UniProt P16116); test: In vitro inhibition of aldose reductase in partially purified bovine lens preparation at a concentration of 10e -7M.; summary of the method: as §2
[4] = target: Aldo-keto reductase family 1 member B1 (Bos taurus) (UniProt P16116); test: In vitro inhibition of aldose reductase in partially purified bovine lens preparation at a concentration of 4*10e -8M.; summary of the method: as §2
Rattus norvegicus [5] = test: In vivo inhibition of galactitol accumulation in the diaphragm of rats fed 20% galactose for 4 day at 109 mg/kg/day dose; type: functional
Summary of the method: (§3)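 Male Sprague-Dawley rats (50–70 g) in groups of six were fed chow with 20% (w/w) galactose. Controls received 20% glucose instead. Test compound was mixed into the diet, and dose was calculated from actual food intake. Rats were killed by decapitation after 4 days. Result is % lowering of tissue galactitol versus galactose-fed controls, as the mean of six animals, compared by Dunnett's multiple comparison.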

[6] = target: Aldo-keto reductase family 1 member B1 (Bos taurus) (UniProt P16116); test: In vitro inhibition of Aldose reductase in partially purified bovine lens preparation at a concentration of 10e -7M.; summary of the method: as §2
[7] = target: Aldo-keto reductase family 1 member B1 (Bos taurus) (UniProt P16116); test: in vitro inhibition of Aldose reductase in partially purified bovine lens preparation at a concentration of 10e-6 M.
Rattus norvegicus [8] = test: In vivo inhibition of galactitol accumulation in the sciatic nerve of rats fed 20% galactose for 4 day at 79 mg/kg/day dose; NS = No Significant inhibition of polyol accumulation; type: functional, organism-based; summary of the method: as §3
Rattus norvegicus [9] = test: In vivo inhibition of galactitol accumulation in the diaphragm of rats fed 20% galactose for 4 day at 79 mg/kg/day dose; NS = No Significant inhibition of polyol accumulation; type: functional, organism-based; summary of the method: as §3
[10] = target: Aldo-keto reductase family 1 member B1 (Bos taurus) (UniProt P16116); test: In vitro inhibition of Aldose reductase in partially purified bovine lens preparation at a concentration of 4*10e -8M.; summary of the method: as §2
Rattus norvegicus [11] = test: In vivo inhibition of galactitol accumulation in the sciatic nerve of rats fed 20% galactose for 4 day at 98 mg/kg/day dose; NS = No Significant inhibition of polyol accumulation; type: functional, organism-based
Rattus norvegicus [12] = test: In vivo inhibition of galactitol accumulation in the diaphragm of rats fed 20% galactose for 4 day at 98 mg/Kg/day; NS = No Significant inhibition of polyol accumulation; type: functional, organism-based; summary of the method: as §3
Rattus norvegicus [13] = test: In vivo inhibition of galactitol accumulation in the diaphragm of rats fed 20% galactose for 4 day at 103 mg/kg/day dose; type: functional; summary of the method: as §3
[14] = target: Aldo-keto reductase family 1 member B1 (Bos taurus) (UniProt P16116); test: In vitro inhibition of aldose reductase in partially purified bovine lens preparation at a concentration of 10e-6 M.; summary of the method: as §2
Rattus norvegicus [15] = test: In vivo inhibition of galactitol accumulation in the sciatic nerve of rats fed 20% galactose for 4 day at 82 mg/kg/day dose; NS = No Significant inhibition of polyol accumulation; type: functional, organism-based; summary of the method: as §3
Rattus norvegicus [16] = test: In vivo inhibition of galactitol accumulation in the diaphragm of rats fed 20% galactose for 4 day at 82 mg/kg/day dose; NS = No Significant inhibition of polyol accumulation; type: functional, organism-based; summary of the method: as §3
Rattus norvegicus [17] = test: In vivo inhibition of galactitol accumulation in the sciatic nerve of rats fed 20% galactose for 4 day at 88 mg/kg/day dose; NS = No Significant inhibition of polyol accumulation; type: functional, organism-based; summary of the method: as §3
Rattus norvegicus [18] = test: In vivo inhibition of galactitol accumulation in the diaphragm of rats fed 20% galactose for 4 day at 88 mg/kg/day dose; type: functional, organism-based; summary of the method: as §3
Rattus norvegicus [19] = test: In vivo inhibition of galactitol accumulation in the diaphragm of rats fed 20% galactose for 4 day at 91 mg/kg/day dose; type: functional; summary of the method: as §3
Rattus norvegicus [20] = test: In vivo inhibition of galactitol accumulation in the sciatic nerve of rats fed 20% galactose for 4 day at 91 mg/kg/day dose; type: functional; summary of the method: as §3
Rattus norvegicus [21] = test: In vivo inhibition of galactitol accumulation in the diaphragm of rats fed 20% galactose for 4 day at 81 mg/kg/day dose; type: functional; summary of the method: as §3
Rattus norvegicus [22] = test: In vivo inhibition of galactitol accumulation in the diaphragm of rats fed 20% galactose for 4 day at 115 mg/kg/day dose; type: functional; summary of the method: as §3
Rattus norvegicus [23] = test: In vivo inhibition of galactitol accumulation in the sciatic nerve of rats fed 20% galactose for 4 day at 115 mg/kg/day dose; type: functional; summary of the method: as §3
[24] = target: Aldo-keto reductase family 1 member B1 (Bos taurus) (UniProt P16116); test: as §1; type: functional; summary of the method: as §2
Rattus norvegicus [25] = test: In vivo inhibition of galactitol accumulation in the sciatic nerve of rats fed 20% galactose for 4 day at 58 mg/kg/day dose; NS = No Significant inhibition of polyol accumulation; type: functional, organism-based; summary of the method: as §3
Rattus norvegicus [26] = test: In vivo inhibition of galactitol accumulation in the diaphragm of rats fed 20% galactose for 4 day at 58 mg/kg/day dose; NS = No Significant inhibition of polyol accumulation; type: functional, organism-based; summary of the method: as §3
Rattus norvegicus [27] = test: In vivo inhibition of galactitol accumulation in the sciatic nerve of rats fed 20% galactose for 4 day at 105 mg/kg/day dose; NS = No Significant inhibition of polyol accumulation; type: functional, organism-based; summary of the method: as §3
Rattus norvegicus [28] = test: In vivo inhibition of galactitol accumulation in the diaphragm of rats fed 20% galactose for 4 day at 105 mg/kg/day dose; NS = No Significant inhibition of polyol accumulation; type: functional, organism-based; summary of the method: as §3
Rattus norvegicus [29] = test: In vivo inhibition of galactitol accumulation in the sciatic nerve of rats fed 20% galactose for 4 day at 77 mg/kg/day dose; NS = No Significant inhibition of polyol accumulation; type: functional, organism-based; summary of the method: as §3
Rattus norvegicus [30] = test: In vivo inhibition of galactitol accumulation in the diaphragm of rats fed 20% galactose for 4 day at 77 mg/kg/day dose; NS = No Significant inhibition of polyol accumulation; type: functional, organism-based; summary of the method: as §3
Rattus norvegicus [31] = test: in vivo inhibition of galactitol accumulation in the sciatic nerve of rats fed 20% galactose for 4 day; conditions: 96 h
Rattus norvegicus [32] = test: In vivo inhibition of galactitol accumulation in the diaphragm of rats fed 20% galactose for 4 day at 100 mg/kg/day dose; type: functional; summary of the method: as §3
Rattus norvegicus [33] = test: In vivo inhibition of galactitol accumulation in the sciatic nerve of rats fed 20% galactose for 4 day at 100 mg/kg/day dose; NS = No Significant inhibition of polyol accumulation; type: functional, organism-based; summary of the method: as §3
Rattus norvegicus [34] = test: In vivo inhibition of galactitol accumulation in the sciatic nerve of rats fed 20% galactose for 4 day at 90 mg/kg/day dose; NS = No Significant inhibition of polyol accumulation; type: functional, organism-based; summary of the method: as §3
Rattus norvegicus [35] = test: In vivo inhibition of galactitol accumulation in the diaphragm of rats fed 20% galactose for 4 day at 90 mg/kg/day dose; NS = No Significant inhibition of polyol accumulation; type: functional, organism-based; summary of the method: as §3
[36] = target: Aldo-keto reductase family 1 member B1 (Bos taurus) (UniProt P16116); test: in vitro inhibition of aldose reductase in partially purified bovine lens preparation at a concentration of 10e -5M.
Rattus norvegicus [37] = test: In vivo inhibition of galactitol accumulation in the diaphragm of rats fed 20% galactose for 4 day at 102 mg/kg/day dose; type: functional; summary of the method: as §3
Rattus norvegicus [38] = test: In vivo inhibition of galactitol accumulation in the sciatic nerve of rats fed 20% galactose for 4 day at 102 mg/kg/day dose; type: functional; summary of the method: as §3

CC(c1ccccc1)n1c(=O)n(CC(=O)O)c(=O)c2cc(Br)ccc21 (configuration not stated)
inhibition [1]: 34%
Lowering (Rattus norvegicus [2]): Not significant

O=C(O)CN1C(=O)N(Cc2ccc(Cl)c(Cl)c2)Cc2ccccc21
inhibition [3]: 53%
inhibition [4]: 31%
Lowering (Rattus norvegicus [2]): Not significant
Lowering (Rattus norvegicus [5]): 30%

Cc1nc2cc3ccccc3cc2c(=O)n1CC(=O)O
inhibition [6]: 28%
inhibition [7]: 76%
Lowering (Rattus norvegicus [8]): Not significant
Lowering (Rattus norvegicus [9]): Not significant

O=C(O)Cn1c2ccc([N+](=O)[O-])cc2c(=O)n1Cc1ccc(Cl)c(Cl)c1
inhibition [6]: 41%
inhibition [10]: 27%
Lowering (Rattus norvegicus [11]): Not significant
Lowering (Rattus norvegicus [12]): Not significant

O=C(O)Cn1c(=O)c2ccc(F)cc2n(Cc2ccc(Br)cc2F)c1=O
inhibition [3]: 74%
inhibition [4]: 53%
Lowering (Rattus norvegicus [2]): Not significant
Lowering (Rattus norvegicus [13]): 63%

Cc1nc2ccc(Br)cc2c(=O)n1CC(=O)O
inhibition [3]: 20%
inhibition [14]: 63%
Lowering (Rattus norvegicus [15]): Not significant
Lowering (Rattus norvegicus [16]): Not significant

Cc1sc2c(c1C)c(=O)n(CC(=O)O)c(=O)n2Cc1ccc(Cl)c(Cl)c1
inhibition [3]: 79%
inhibition [4]: 51%
Lowering (Rattus norvegicus [17]): Not significant
Lowering (Rattus norvegicus [18]): Not significant

O=C(O)Cn1c(=O)c2cc(Cl)ccc2n(Cc2ccc(Br)cc2F)c1=O
inhibition [3]: 80%
inhibition [4]: 51%
Lowering (Rattus norvegicus [19]): 78%
Lowering (Rattus norvegicus [20]): 47%

O=C(O)CN1Cc2ccccc2N(Cc2ccc(Cl)c(Cl)c2)C1=O
inhibition [3]: 68%
inhibition [4]: 41%
Lowering (Rattus norvegicus [2]): Not significant
Lowering (Rattus norvegicus [21]): 38%

O=C(O)Cn1c(=O)c2ccccc2n(Cc2ccc(Br)cc2F)c1=O
inhibition [3]: 71%
inhibition [4]: 34%
Lowering (Rattus norvegicus [22]): 58%
Lowering (Rattus norvegicus [23]): 54%

Cc1c(-c2ccccc2)n(Cc2ccc(Cl)c(Cl)c2)c(=O)n(CC(=O)O)c1=O
inhibition [24]: 68%
inhibition [3]: 22%
inhibition [4]: 16%
Lowering (Rattus norvegicus [25]): Not significant
Lowering (Rattus norvegicus [26]): Not significant

O=C(O)Cn1c(=O)c2sccc2n(Cc2ccc(Br)cc2F)c1=O
inhibition [3]: 68%
inhibition [4]: 43%
Lowering (Rattus norvegicus [27]): Not significant
Lowering (Rattus norvegicus [28]): Not significant

O=C(O)Cn1cnc2ccc(Br)cc2c1=O
inhibition [7]: 32%
Lowering (Rattus norvegicus [29]): Not significant
Lowering (Rattus norvegicus [30]): Not significant

COc1ccc2c(C(=S)N(C)CC(=O)O)cccc2c1C(F)(F)F [TOLRESTAT]
ED50 (Rattus norvegicus [31]): 6.4 mg/kg/day

O=C(O)Cn1c(=O)c2c3c(sc2n(Cc2ccc(Cl)c(Cl)c2)c1=O)CCCC3
inhibition [3]: 86%
inhibition [4]: 63%
Lowering (Rattus norvegicus [32]): 19%
Lowering (Rattus norvegicus [33]): Not significant

CC(C)c1nc2ccc(Br)cc2c(=O)n1CC(=O)O
Lowering (Rattus norvegicus [34]): Not significant
Lowering (Rattus norvegicus [35]): Not significant
inhibition [36]: 40%

Cc1ccc2c(c1)c(=O)n(CC(=O)O)c(=O)n2Cc1ccc(Cl)c(Cl)c1
inhibition [3]: 80%
inhibition [4]: 40%
Lowering (Rattus norvegicus [37]): 76%
Lowering (Rattus norvegicus [38]): 65%
